# Compound activity (PubChem)
# Sampled rows, rich in hits. Any-hit rate of the full collection: about 1.9%.
# ASAP1 GAP inh: ASAP1 ArfGAP inhibition | inhibition, % at 16.5 µM | AID 624377 | actives 0.19% (n = 360,000) | ASAP1-stimulated ARF1 GTP hydrolysis, GDP FP detection | Q9ULH1; in the data active means inhibition above about 25%;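 further: 0% = vehicle with enzyme and substrate and 100% = no enzyme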
# Target sequence (Q9ULH1 325-724 limits assumed): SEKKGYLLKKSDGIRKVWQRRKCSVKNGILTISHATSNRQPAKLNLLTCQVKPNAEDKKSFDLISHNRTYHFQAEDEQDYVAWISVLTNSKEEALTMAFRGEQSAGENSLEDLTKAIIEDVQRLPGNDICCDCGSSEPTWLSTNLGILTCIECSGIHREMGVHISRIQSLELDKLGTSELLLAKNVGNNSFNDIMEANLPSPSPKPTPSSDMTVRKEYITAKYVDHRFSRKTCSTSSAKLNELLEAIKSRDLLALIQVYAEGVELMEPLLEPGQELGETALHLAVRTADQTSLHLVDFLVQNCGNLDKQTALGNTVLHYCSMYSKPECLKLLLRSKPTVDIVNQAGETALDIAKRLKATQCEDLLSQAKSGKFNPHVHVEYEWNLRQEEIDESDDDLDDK
# ARFGAP1 inh: inhibits rat ARF GTPase activating protein 1; Arfgap1-stimulated ARF1 GTP hydrolysis, GDP FP detection; actives 0.26% (n = 360,000); Q62848; inhibition, % at 16.5 µM; AID 651572;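 active means inhibition above a per-plate limit, mean inhibition of low control wells plus 3 SD, cut at about 25% in these data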;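 further: 0% = DMSO wells with enzyme and 100% = wells lacking Arfgap1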
# Target sequence (Q62848 1-136 limits assumed): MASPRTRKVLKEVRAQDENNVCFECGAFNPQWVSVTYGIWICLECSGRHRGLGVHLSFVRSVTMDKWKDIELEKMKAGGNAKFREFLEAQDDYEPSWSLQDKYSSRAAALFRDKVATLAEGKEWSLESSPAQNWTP
#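 Material: truncated rat Arfgap1 GAP domain; Incubation: compound-enzyme preincubation 20 min, reaction 120 min, detection 60 min, 25 °C; Read-out: percent inhibition of Arfgap1-stimulated GTP hydrolysis; Technique: FP, GDP Alexa 633 tracer displaced from anti-GDP antibody, 620/688 nm; Controls: No-Arfgap1 wells (100%) versus DMSO full-reaction wells (0%); Replication: single well per compound.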
# Efflux pump inh: blocks antifungal efflux pumps in multiplex yeast assay | S. cerevisiae Candida pump triplex, Nile Red efflux | inhibition, % at 10 µM | actives 0.44% (n = 330,000) | AID 485275;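 active means plate passing quality check with inhibition over a set limit, or well fluorescence over plate mean plus 4 SD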;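 further: Nile Red retained in pooled yeast measured as flow cytometry median fluorescence; 0% = buffer negative control and 100% = Enniatin B positive control; higher means more Nile Red kept so more efflux inhibition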
# FGF22 binding: shifts melting point of recombinant human FGF22 | Q9HCT0 | recombinant FGF22 thermal shift, SYPRO orange fluorescence; percent of sucrose octasulfate shift, DMSO zero | actives 1.5% (n = 340,000) | AID 651658 | activity (Tm shift, normalised), % at 9.99 µM;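 active means mean Tm shift, scaled 0 neutral to 100 positive control, at about 1.3% or above, every replicate too, limit read from the data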
# Rtt109 HAT inh: C. albicans Rtt109 histone acetyltransferase inhibition. Q5AAJ8. purified Rtt109/Vps75, ThioGlo CoA-SH fluorescence, 4 h. inhibition, % at 34.9 µM. actives 0.16% (n = 330,000);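 active means inhibition of at least 50% in every replicate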
# Starred values were filed as active, the others as inactive; · = no result shown.
SMILES,ASAP1 GAP inh,ARFGAP1 inh,Efflux pump inh,FGF22 binding,Rtt109 HAT inh
O=C(CN(c1ccc(F)cc1)S(=O)(=O)c1ccccc1)Nc1ccccc1C(=O)O,-1.2,-4.2,0.3,43.1*,-2.5
CCOC(=O)C1(CCCc2ccccc2)CCN(C(=O)Cc2nonc2C)CC1,-1.7,-6.3,-0.2,0.2,5.8
COc1ccc(-c2noc(CCC(=O)NCCc3ccccc3)n2)cc1OC,1.1,0.6,-0.2,0.1,4.6
COC(=O)c1c(NC(=O)CSc2nc3ccccc3c(=O)n2Cc2ccco2)sc(C)c1C,10.5,-2.2,0.3,-0.2,1.1
CC1CCC2(CC1)SCC(=O)N2c1ccc(F)cc1 (configuration not stated),-4.0,-3.0,-0.1,-0.1,-2.0
O=C(NC1=NCCS1)c1ccc(Cl)c(S(=O)(=O)N2CCCC2)c1,-6.4,-6.3,0.1,43.3*,-26.6
CCNc1ccc(C(=O)OCC(=O)NCCN2C(=O)CSC2=O)cc1[N+](=O)[O-],-7.4,2.1,0.0,0.9,8.5
O=C(c1cc(S(=O)(=O)N2CCOCC2)c(Cl)cc1Cl)N1CCN(S(=O)(=O)c2cccc(F)c2)CC1,-7.7,5.3,-0.1,42.9*,-1.0
O=C(COC(=O)COc1cccc2ccccc12)NCC(F)(F)F,2.9,-5.0,-0.2,43.2*,-8.5
CC(=O)NCCC1CCN(c2nc3nonc3nc2N(C)Cc2ccccc2)CC1,-3.9,9.5,0.0,0.0,0.3
Cc1cccc(C)c1OCC(=O)Nc1nnc(C2CCCO2)s1 (configuration not stated),-2.6,5.2,0.2,·,0.6
CCCc1ccc2oc(C(=O)NCCN3CCCC(O)C3)c(C)c2c1 (configuration not stated),-7.3,-0.8,·,0.1,2.4
O=C1CCCC/C1=N\Nc1ccc(OCc2ccccc2)cc1,-0.2,4.4,-0.1,1.5*,·
O=C1C2C3C=CC(C3)C2S(=O)(=O)C2C3C=CC(C3)C12 (configuration not stated),2.0,12.1,·,42.9*,·
CCSc1nc(-c2ccc(OC)cc2)ccc1C#N,10.0,5.2,0.0,·,-1.7
Cc1ccccc1OCC(=O)NNC(=O)CCN1C(=O)c2ccccc2C1=O,-5.3,1.4,0.0,43.1*,-25.4
Cn1nnnc1SCC(=O)Nc1ncc(C(F)(F)F)cc1Cl,-4.8,6.5,0.1,43.5*,2.0
CC(=O)C1=C(O)C(=O)N(CCNCCO)C1c1ccccc1 (configuration not stated),4.8,-6.0,0.1,·,-4.1
CSc1nc2ccccc2n1Cc1cccc([N+](=O)[O-])c1,8.6,-0.3,-0.1,44.0*,0.0
O=C(O)c1ccc(C2SCC(=O)N2Cc2ccco2)cc1 (configuration not stated),1.1,-1.6,0.0,1.5*,-0.6
Cc1ncsc1CCOC(=O)c1ccc(N2CCOCC2)c([N+](=O)[O-])c1,11.2,1.5,-0.1,43.7*,-0.2
CN1/C(=C\C(=O)Nc2ccc(Cl)cc2)C(C)(C)c2ccccc21,5.7,2.3,0.0,43.6*,-5.9
Cc1ccccc1-c1ccc2c(c1)O[C@H](CN(C)C(=O)c1ccccn1)[C@@H](C)CN([C@@H](C)CO)S2(=O)=O,·,·,·,-0.4,·
O=C(NCc1nnc(SCC(=O)N2CCCc3ccccc32)o1)c1ccco1,-1.1,-4.5,0.3,0.2,-12.7
O=C(COc1coc(CN2CCN(c3ccccc3)CC2)cc1=O)Nc1ccc(F)cc1,2.1,6.8,0.1,-0.1,48.5
SMILES,ASAP1 GAP inh,ARFGAP1 inh,Efflux pump inh,FGF22 binding,Rtt109 HAT inh
O=C(O)c1cc(Nc2cc(Cl)c3nonc3c2[N+](=O)[O-])ccc1O,-10.5,-12.9,0.1,1.8*,1.1
C=C(C)CN(CC)Cc1c(C(=O)N(C)CCCC)nc2ccccn12,-14.2,-14.7,0.0,0.4,4.2
CN1[C@H](C(=O)NCC2CCCCC2)[C@@H](CO)[C@@H]2Cn3c(ccc(-c4cccnc4)c3=O)[C@@H]21,·,·,·,-0.2,·
COc1ccc(-c2cc(C(F)F)n3ncc(C(=O)Nc4cc(C)on4)c3n2)cc1,-2.8,14.1,-0.2,43.1*,-8.0
O=C(Cc1cccc2ccccc12)NN1C(=O)CSC1=S,-9.8,-3.6,0.0,43.5*,-0.9
O=C(CNC(=O)c1ccccc1)NCC1COc2ccccc2O1 (configuration not stated),-0.8,4.3,0.4,·,8.2
S=C(Nc1ccc2cn[nH]c2c1)Nc1ccc(Cl)cc1Cl,2.3,15.0,0.1,0.5,22.0
CC(C)NC(=O)CN1C(=O)C(=O)c2ccccc21,2.4,-2.2,-0.1,·,3.7
COc1cc(OC)cc(C(=O)Nc2ccc(S(=O)(=O)Nc3cc(C)nc(C)n3)cc2)c1,-11.7,-0.3,0.0,·,·
CSCC[C@H](NC(=O)C1CCC(CNC(=O)[C@@H]2CCCN2C(=O)OC(C)(C)C)CC1)C(=O)O (some centres not stated),1.4,-6.1,-0.2,-0.2,10.8
O=C(N/N=C/c1cc2c(cc1Br)OCO2)c1cccnc1,-4.5,19.2,0.0,43.4*,2.9
CCn1ccnc1CNCc1cn(-c2cc(C)ccc2C)nc1-c1ccccc1,0.2,1.0,0.1,43.1*,·
O=C(/C=C\Nc1ccc2c(c1)OCO2)c1ccc(Cl)s1,9.8,5.9,-0.1,43.4*,-3.4
CCOC(Cn1c(SCc2cc(C(C)=O)ccc2OC)nc2ccccc2c1=O)OCC,-6.0,-6.3,-0.2,0.2,-0.5
COc1cccc(CN2CCN(Cc3cc4ccccc4[nH]3)CC2CCO)c1 (configuration not stated),-11.0,19.5,0.0,-0.2,-1.2
C[C@@H]1CN([C@H](C)CO)C(=O)c2cc(NS(=O)(=O)c3cn(C)cn3)ccc2O[C@@H]1CN(C)C(=O)Nc1ccc(C(F)(F)F)cc1,·,·,·,-0.4,·
C[C@@H]1CN([C@H](C)CO)C(=O)Cc2cc(NS(C)(=O)=O)ccc2O[C@H]1CN(C)C(=O)Nc1ccccc1,·,·,·,0.1,·
COc1ccc(N2CC(NC(=O)Nc3ccccc3)CC2=O)cc1 (configuration not stated),-13.4,-0.7,0.1,-0.1,-2.3
N/C(=N\OC(=O)c1cc(-c2ccccc2)nc2ccccc12)c1ccccn1,-1.0,3.5,0.1,43.3*,·
O=C(O)C(Cc1ccccc1)N1C(=O)/C(=C/c2cccs2)SC1=S (configuration not stated),-3.5,3.3,·,0.1,55.8*
CCc1nc2ccccc2c(C(=O)NCc2ccccc2)c1C,-0.5,0.8,0.1,43.1*,8.2
C[C@@H]1CN([C@H](C)CO)C(=O)c2cc(NC(=O)NC3CCCCC3)ccc2O[C@H]1CN(C)Cc1ccc(C(F)(F)F)cc1,·,·,·,0.1,·
Cc1ccc(C(=O)NCCN2CCC(n3c(=O)[nH]c4ccccc43)CC2)cc1,-10.2,13.8,·,0.1,·
CCc1ccc(C2C3=C(CCCC3=O)OC3=C2C(=O)CCC3)cc1,1.6,8.8,0.1,43.1*,0.6
COc1cc(C2NC(=O)C(C#N)=C(Nc3cccc(C)c3)S2)ccc1O (configuration not stated),-7.6,4.4,0.1,0.0,147.3*
